Laboratory results taken from ChEMBL document CHEMBL4024777, “Discovery of LY3104607: A Potent and Selective G Protein-Coupled Receptor 40 (GPR40) Agonist with Optimized Pharmacokinetic Properties to Support Once Daily Oral Treatment in Patients with Type 2 Diabetes Mellitus” (J Med Chem, 2018).
Activity calls are given as the source filed them. The rule behind the calls is not given here.

Columns and labels:
[1] = target: T1, Peroxisome proliferator-activated receptor delta (Homo sapiens) (UniProt Q03181); test: Agonist activity at GAL4-fused human PPARdelta expressed in African green monkey CV1 cells up to 30 uM after 24 hrs by luciferase reporter gene assay; type: cell-based
T1 sequence (whole entry): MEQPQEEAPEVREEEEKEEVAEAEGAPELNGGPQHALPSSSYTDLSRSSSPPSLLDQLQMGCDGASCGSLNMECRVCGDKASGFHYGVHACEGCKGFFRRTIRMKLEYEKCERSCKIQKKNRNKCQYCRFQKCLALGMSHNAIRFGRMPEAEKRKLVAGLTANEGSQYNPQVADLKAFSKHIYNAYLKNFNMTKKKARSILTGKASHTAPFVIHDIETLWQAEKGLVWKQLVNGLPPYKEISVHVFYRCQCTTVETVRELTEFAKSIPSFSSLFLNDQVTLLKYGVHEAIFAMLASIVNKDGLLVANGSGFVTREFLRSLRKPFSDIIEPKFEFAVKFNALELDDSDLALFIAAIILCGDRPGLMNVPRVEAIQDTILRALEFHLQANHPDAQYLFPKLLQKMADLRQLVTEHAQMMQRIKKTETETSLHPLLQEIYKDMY
In short: (§1)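 PPAR alpha, delta and gamma binding and functional activity were each tested at concentrations up to 30 µM.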

[2] = Clearance in Sprague-Dawley rat at 1 mg/kg, iv; type: ADME, organism-based; conditions: in vivo
[3] = target: Free fatty acid receptor 1 (Rattus norvegicus) (UniProt Q8K3T4); test: Agonist activity at rat PK-tagged GPR40 expressed in human U2OS cells assessed as EA-tagged beta-arrestin recruitment after 90 mins in presence of 1 % heat inactivated FBS by beta-galactosidase reporter gene assay relative to untreated control; type: cell-based
Chain of Free fatty acid receptor 1 (Rattus norvegicus) (Q8K3T4 whole entry): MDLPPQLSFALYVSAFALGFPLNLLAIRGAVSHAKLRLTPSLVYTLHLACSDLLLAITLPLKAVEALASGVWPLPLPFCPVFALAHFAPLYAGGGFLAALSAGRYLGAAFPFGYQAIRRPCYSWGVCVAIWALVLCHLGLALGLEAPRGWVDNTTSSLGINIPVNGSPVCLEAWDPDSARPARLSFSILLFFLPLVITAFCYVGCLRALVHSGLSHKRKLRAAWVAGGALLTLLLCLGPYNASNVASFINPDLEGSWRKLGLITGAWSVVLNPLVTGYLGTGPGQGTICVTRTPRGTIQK

[4] = Oral bioavailability in Sprague-Dawley rat at 1 mg/kg; type: ADME, organism-based; conditions: in vivo
In short: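 Fasted rats given oral doses of 1 mg/kg. […] Bioavailability is calculated against the 1 mg/kg IV group.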

[5] = target: T2, Free fatty acid receptor 1 (Homo sapiens, UniProt O14842); test: Agonist activity at human PK-tagged GPR40 expressed in HEK293 cells assessed as EA-tagged beta-arrestin recruitment after 90 mins in presence of 1 % heat inactivated FBS by beta-galactosidase reporter gene assay; type: cell-based
T2 sequence (O14842 whole entry): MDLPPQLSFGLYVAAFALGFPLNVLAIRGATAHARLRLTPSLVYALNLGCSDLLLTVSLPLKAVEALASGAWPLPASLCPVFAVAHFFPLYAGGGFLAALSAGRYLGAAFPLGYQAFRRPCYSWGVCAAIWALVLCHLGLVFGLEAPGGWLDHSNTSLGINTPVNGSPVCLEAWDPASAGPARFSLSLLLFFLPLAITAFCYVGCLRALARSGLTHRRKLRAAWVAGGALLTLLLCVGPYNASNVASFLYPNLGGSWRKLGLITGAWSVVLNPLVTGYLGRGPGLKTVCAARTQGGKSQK

[6] = Metabolic stability in dog microsomes assessed as compound metabolized after 30 mins; type: ADME, Canis lupus familiaris, Microsome; conditions: read-out: Drug metabolism
In short: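 Compound incubated 30 min with liver microsomes from mouse, rat, dog or human. Percent of compound metabolized recorded, as mean (SEM, n).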

[7] = AUC (0 to 24 hrs) in Sprague-Dawley rat at 1 mg/kg, po; type: ADME, organism-based; set-up: time < 24 hr, dose 1 mg/kg, route oral; conditions: in vivo
[8] = Half life in Beagle dog at 3 mg/kg, po; type: ADME, organism-based, Canis lupus familiaris; conditions: in vivo
[9] = Tmax in Beagle dog at 300 mg/kg, po; type: ADME, organism-based, Canis lupus familiaris; conditions: in vivo
In short: (§2)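 Dogs dosed orally at 30, 100 or 300 mg/kg, N = 2 per dose.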

Rattus norvegicus [10] = test: Toxicity in Zucker fa/fa rat assessed as alteration in food consumption at 1 to 10 mg/kg, po; type: organism-based; conditions: in vivo
In short: (§3)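 Male Zucker fa/fa rats, 10 weeks old, given daily oral doses of 1, 3 or 10 mg/kg for 21 days. Body weight and food consumption tracked, with a reference agonist as positive control.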

[11] = Tmax in Sprague-Dawley rat at 10 mg/kg, po; type: ADME, organism-based; conditions: in vivo
[12] = Oral bioavailability in Beagle dog at 3 mg/kg; type: ADME, organism-based, Canis lupus familiaris; conditions: in vivo
In short: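 Fasted dogs dosed orally at 3 mg/kg. […] Bioavailability is derived relative to the 1 mg/kg IV dose.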

[13] = AUC (0 to 24 hrs) in Sprague-Dawley rat at 1 mg/kg, iv; type: ADME, organism-based; set-up: dose 1 mg/kg, time < 24 hr, route intravenous; conditions: in vivo
[14] = target: T3, Peroxisome proliferator-activated receptor gamma (Homo sapiens) (UniProt P37231); test: Agonist activity at […] human PPARgamma expressed in African green monkey CV1 cells up to 30 uM after 24 hrs by luciferase reporter gene assay; type: cell-based; in short: as §1
T3 sequence (whole entry): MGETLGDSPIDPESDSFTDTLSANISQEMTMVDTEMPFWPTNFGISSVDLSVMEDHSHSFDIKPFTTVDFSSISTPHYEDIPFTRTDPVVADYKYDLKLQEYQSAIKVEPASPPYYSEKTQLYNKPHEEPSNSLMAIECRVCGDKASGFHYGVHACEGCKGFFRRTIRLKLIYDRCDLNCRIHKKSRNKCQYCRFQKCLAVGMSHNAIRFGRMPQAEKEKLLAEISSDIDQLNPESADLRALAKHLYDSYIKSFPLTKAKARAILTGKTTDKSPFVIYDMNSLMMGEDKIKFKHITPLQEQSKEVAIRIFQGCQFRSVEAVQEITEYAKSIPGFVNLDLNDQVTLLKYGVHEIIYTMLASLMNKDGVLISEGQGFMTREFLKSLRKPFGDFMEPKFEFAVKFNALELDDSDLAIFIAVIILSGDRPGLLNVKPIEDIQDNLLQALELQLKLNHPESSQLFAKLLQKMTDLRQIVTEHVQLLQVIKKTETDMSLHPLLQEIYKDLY

[15] = target: Free fatty acid receptor 1 (Rattus norvegicus) (UniProt Q8K3T4); test: Agonist activity at GPR40 in Sprague-Dawley rat islets assessed as glucose-stimulated insulin secretion levels at 1 uM in presence of 11.2 mM glucose by ELISA (reference value: 6.24 ng/ml)
[16] = Intrinsic clearance in human hepatocytes; type: ADME, cell-based, Hepatocyte
[17] = AUC (0 to 24 hrs) in Beagle dog at 1 mg/kg, iv; type: ADME, organism-based, Canis lupus familiaris; set-up: time < 24 hr, dose 1 mg/kg, route intravenous; conditions: in vivo
[18] = Drug metabolism in dog hepatocytes assessed as metabolite-B formation; type: ADME, cell-based, Canis lupus familiaris, Hepatocyte
[19] = Tmax in Beagle dog at 100 mg/kg, po; type: ADME, organism-based, Canis lupus familiaris; conditions: in vivo; in short: as §2
[20] = Cmax in Sprague-Dawley rat at 1 mg/kg, po; type: ADME, organism-based; set-up: dose 1 mg/kg, route oral; conditions: in vivo
Cytochrome P450 3A4 = Cytochrome P450 3A4 (Homo sapiens, UniProt P08684); test: Inhibition of human CYP3A4; type: ADME
Chain of Cytochrome P450 3A4 (P08684 whole entry): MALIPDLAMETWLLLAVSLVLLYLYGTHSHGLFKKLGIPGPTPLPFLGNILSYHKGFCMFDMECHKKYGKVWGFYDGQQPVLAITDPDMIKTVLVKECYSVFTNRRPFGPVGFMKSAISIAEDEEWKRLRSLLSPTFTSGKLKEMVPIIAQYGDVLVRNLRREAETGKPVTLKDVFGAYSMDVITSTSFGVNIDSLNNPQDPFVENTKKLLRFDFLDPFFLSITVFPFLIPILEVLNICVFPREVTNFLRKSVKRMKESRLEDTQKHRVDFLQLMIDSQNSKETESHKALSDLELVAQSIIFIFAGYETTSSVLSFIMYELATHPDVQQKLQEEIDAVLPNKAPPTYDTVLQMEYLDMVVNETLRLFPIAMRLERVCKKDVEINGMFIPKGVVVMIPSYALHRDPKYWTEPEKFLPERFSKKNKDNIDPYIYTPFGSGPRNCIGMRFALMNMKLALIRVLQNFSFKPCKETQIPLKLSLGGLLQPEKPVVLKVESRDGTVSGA

[21] = Drug metabolism in dog hepatocytes assessed as glucuronidation; type: ADME, cell-based, Canis lupus familiaris, Hepatocyte
[22] = Tmax in Beagle dog at 30 mg/kg, po; type: ADME, organism-based, Canis lupus familiaris; conditions: in vivo; in short: as §2
[23] = Initial plasma concentration in Beagle dog at 1 mg/kg, iv; type: ADME, organism-based, Canis lupus familiaris
[24] = Intrinsic clearance in human microsomes; type: ADME, Microsome
[25] = target: T2, Free fatty acid receptor 1; test: Agonist activity at human GPR40 receptor expressed in HEK293 cells assessed as increase in intracellular calcium flux after 2.5 hrs measured over 3 mins by calcium 4 dye-based FLIPR assay relative to linoleic acid; type: functional, cell-based; set-up: Activity: concentration or dose not given beside the values
In short: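 Human GPR40 calcium flux was read on FLIPR. Percent stimulation is expressed against the response to 100 uM linoleic acid.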

[26] = Cmax in Beagle dog at 30 mg/kg, po; type: ADME, organism-based, Canis lupus familiaris; set-up: dose 30 mg/kg, route oral; conditions: in vivo
[27] = target: Free fatty acid receptor 1 (Rattus norvegicus, UniProt Q8K3T4); test: Agonist activity at rat PK-tagged GPR40 expressed in human U2OS cells assessed as EA-tagged beta-arrestin recruitment after 90 mins in presence of 1 % heat inactivated FBS by beta-galactosidase reporter gene assay; type: cell-based
Chain of Free fatty acid receptor 1 (Rattus norvegicus, UniProt Q8K3T4) (Q8K3T4 whole entry): as the sequence (Q8K3T4 whole entry) above
In short: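 β-Arrestin recruitment used rat GPR40 in the presence of 1% FBS. EC50 and % maximal stimulation are reported with SEM and n.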

[28] = Aqueous solubility of the compound at pH 7.4; type: physicochemical
In short: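 Solubility was measured by DMSO/aqueous precipitation at pH 7.4 and reported as the last soluble concentration.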

Rattus norvegicus [29] = test: Toxicity in Zucker fa/fa rat assessed as change in body weight at 1 to 10 mg/kg, po; type: organism-based; conditions: in vivo; in short: as §3

**Q.** With `CC#C[C@@H](CC(=O)O)c1ccc(OCc2ccc3nc(-c4c(C)cccc4C)nn3c2)cc1` as the molecule, how does the Activity [1] read?
**A.** The Activity was “inactive”.

**Q.** What about the clearance [2] of the same molecule?
**A.** Its clearance is 1.32 mL/min/kg.

**Q.** And the %max [3]?
**A.** Its %max is 130%.

**Q.** What about the bioavailability [4] of the same molecule?
**A.** The bioavailability was 93%.

**Q.** And the EC50 [5]?
**A.** Its EC50 is 0.108 µM.

**Q.** And the metabolised at 0.5 h [6]?
**A.** The metabolised at 0.5 h was 5%.

**Q.** What about the AUC(0-t) at 24 h [7] of the same molecule?
**A.** Its AUC(0-t) at 24 h is 11700 ng·h/mL.

**Q.** And the half-life [8]?
**A.** The half-life was 5.49 h.

**Q.** What about the Tmax [9] of the same molecule?
**A.** The Tmax was 6 h.

**Q.** And the Activity (Rattus norvegicus [10])?
**A.** The Activity was “Non-Toxic”.

**Q.** And the Tmax [11]?
**A.** Its Tmax is 4 h.

**Q.** What about the bioavailability [12] of the same molecule?
**A.** The bioavailability was 83%.

**Q.** What about the AUC(0-t) at 24 h [13] of the same molecule?
**A.** The AUC(0-t) at 24 h was 12700 ng·h/mL.

**Q.** And the Activity [14]?
**A.** Its Activity is “inactive”.

**Q.** And the Activity [15]?
**A.** The Activity was 17.1 ng/mL.

**Q.** And the K [16]?
**A.** The K was 0.099 h⁻¹.

**Q.** And the AUC(0-t) at 24 h [17]?
**A.** Its AUC(0-t) at 24 h is 27300 ng·h/mL.

**Q.** What about the Drug metabolism [18] of the same molecule?
**A.** Its Drug metabolism is “Metabolite_Detected”.

**Q.** And the Tmax [19]?
**A.** The Tmax was 3 h.

**Q.** And the Cmax [20]?
**A.** The Cmax was 3380 ng/mL.

**Q.** What about the IC50 (Cytochrome P450 3A4) of the same molecule?
**A.** The IC50 was > 60 µM.

**Q.** And the Drug metabolism [21]?
**A.** Its Drug metabolism is “Metabolite_Detected”.

**Q.** And the Tmax [22]?
**A.** The Tmax was 2 h.

**Q.** And the C0 [23]?
**A.** Its C0 is 8240 ng/mL.

**Q.** And the K [24]?
**A.** Its K is < 0.0009 h⁻¹.

**Q.** What about the Activity [25] of the same molecule?
**A.** Its Activity is 54%.

**Q.** And the Cmax [26]?
**A.** Its Cmax is 126000 ng/mL.

**Q.** And the EC50 [27]?
**A.** Its EC50 is 0.014 µM.

**Q.** What about the solubility [28] of the same molecule?
**A.** The solubility was > 100 µM.

**Q.** What about the Activity (Rattus norvegicus [29]) of the same molecule?
**A.** Its Activity is “Non-Toxic”.
